This is a sample that favours compounds with a hit; in the whole collection about 2.4% have one here.
Cneo AK release = Cryptococcus neoformans lysis via adenylate kinase release; hit rate 0.2% among 360,000; lysis activity, % at 15 µM; C. neoformans lysis, adenylate kinase release luminescence, 4 h; normalised: neutral wells 0, clomiphene wells 100;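 active = mean lysis activity across replicates of at least 80%, whatever share of replicates individually reach that level; inactive = mean lysis activity below 80%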
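Assay system: C. neoformans cells. Amount: yeast cell density of 5 × 10^6 cells/mL. Technique: AK luminescence. Buffer or medium: YPD. Times: static 4 h at 37 °C with compound, 1 h detection. Dosing: single-point compound dose. Read-out: lysis from increased AK signal.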
Env fusion inh = HIV envelope-mediated fusion inhibition; HeLa-JRFL Env/CEM21 cell fusion, luciferase; inhibition, % at 12.3 µM; hit rate 1.1% among 360,000; AID 651610;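 active = mean replicate inhibition score of at least 50 and every replicate individually at or above 50; inconclusive = only one of the two criteria met; inactive = mean below 50 and not all replicates reaching 50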;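 also: 0% = plate neutral controls and 100% = maraviroc near 300 nM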
Rtt109 Vps75 = inhibitors of Candida albicans Rtt109/Vps75 histone acetyltransferase; AID 540336; inhibition, % at 34.9 µM; hit rate 0.16% among 330,000; Q5AAJ8; purified Rtt109/Vps75, ThioGlo CoA-SH fluorescence, 4 h;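 active = inhibition of at least 50% in every replicate; inconclusive = best replicate reaches 50% inhibition but some replicates fall short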
Target sequence (Q5AAJ8 whole entry, looked up): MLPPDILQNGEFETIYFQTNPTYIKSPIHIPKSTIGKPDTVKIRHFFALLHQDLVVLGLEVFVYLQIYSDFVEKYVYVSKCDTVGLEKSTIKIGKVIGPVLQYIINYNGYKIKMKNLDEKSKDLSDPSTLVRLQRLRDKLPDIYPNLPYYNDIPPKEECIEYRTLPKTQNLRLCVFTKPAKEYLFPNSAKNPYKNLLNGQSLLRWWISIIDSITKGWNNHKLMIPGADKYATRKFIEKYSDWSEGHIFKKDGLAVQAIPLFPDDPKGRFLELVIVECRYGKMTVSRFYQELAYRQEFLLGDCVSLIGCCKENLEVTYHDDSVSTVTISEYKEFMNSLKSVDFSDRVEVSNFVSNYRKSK
INS-1E GSIS act = GLuc luminescence reporter in INS-1E cells, primary screen for activators of glucose-dependent secretion of insulin; hit rate 0.61% among 370,000; AID 743287; INS-1E GLuc reporter insulin secretion, 2-3 h; activation, % at 16.6 µM;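 active = lowest replicate activation of at least 40%, so every replicate reaches that level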;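 also: 0% = median of neutral control wells and 100% = median of IBMX positive control wells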
dFosB act-1 = enhances mouse delta FosB homodimer DNA binding | P13346 | purified delta FosB, TAMRA-CDK5 oligo fluorescence polarization; percent of positive-control signal above neutral wells | activation, % at 25 µM | hit rate 0.99% among 340,000;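 active = mean activation above about 17%, with every replicate also reaching it, limit read from the data, passing the limit was not always enough; inconclusive = only one of the two conditions met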
miR122 inh = inhibitors of miR-122 in Huh7 cells. activation (reporter increase), % at 12.5 µM. Huh7 miR-122 Renilla luciferase sensor, 48 h; neutral wells = 0, positive control = 100. AID 602342. hit rate 0.3% among 340,000;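 active = mean replicate activation score at least 90 and every replicate individually at or above 90; inconclusive = only one of the two criteria met; inactive = neither criterion met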;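 also: higher luciferase means less miR-122 activity so hits act as miR-122 inhibitors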
dFosB act-2 = enhances mouse delta FosB homodimer binding to DNA; shares compounds with dFosB act-1; purified delta FosB, TAMRA-CDK5 oligo fluorescence polarization; normalised: neutral wells 0, positive control 100; activation, % at 24.9 µM; 2,400 tested, under 10 active; AID 588690;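 active = highest replicate activation at or above 34% and every replicate reaching that threshold; inconclusive = meets only one of the two criteria; inactive = meets neither criterion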;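 also: higher polarization means more probe DNA bound by delta FosB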
* marks the source's active call; other numbers are inactive results; ? = inconclusive; / = not tested or not shown; [ ] = dose if it differs, or a comment.

SMILES	Cneo AK release	Env fusion inh	Rtt109 Vps75	INS-1E GSIS act	dFosB act-1	miR122 inh	dFosB act-2
COCC(=O)N1CC2(CN(Cc3cccnc3)C2)c2c(n(C)c3cc(OC)ccc23)[C@H]1CO	/	/	/	29	/	/	/
CCC(=O)Nc1ccc2c(c1)C(=O)N(C)C[C@@H](OC)[C@@H](C)CN(CC1CC1)[C@H](C)CO2	0	/	/	10	/	/	/
CCOc1cc(/C=N\Nc2nc(Nc3ccccc3)nc(N3CCOCC3)n2)ccc1OC(=O)c1ccco1	/	2	-1	-22	48*	/	-2
Cn1c(=O)c2c(ncn2CC(=O)Nc2nc(-c3ccc(F)c(F)c3)cs2)n(C)c1=O	-4	-3	4	0	32*	-1	9
Nc1nc(SCC(=O)NCc2ccc(F)cc2)[nH]c(=O)c1NC(=O)c1ccc(Cl)cc1	/	5	-14	-5	33*	/	5
COc1ccc(Nc2cc(C)nc3ccc(OC)cc23)cc1	0	1	4	16	34*	-3	3
CN(c1ccccc1)S(=O)(=O)c1ccc(Cl)c(C(=O)Nc2ccc(-c3nc4ccccc4[nH]3)cc2)c1	/	22	14	7	44*	/	3
COc1ccc(CCN2C(=O)C3C(C2=O)C2C=CC3C23CC3)cc1OC (configuration not stated)	-1	-12	-8	-7	-5	2	/
COc1cccc(NC(=O)N2CC3(C2)[C@H](c2ccccc2)[C@H](CO)N3C(=O)C2CC2)c1	/	/	/	-24	/	/	/
O=C(C[C@H]1C[C@H]2c3cc(NC(=O)c4cccnc4)ccc3O[C@H]2[C@@H](CO)O1)NCCN1CCCCC1	-3	-4[16.7 µM]	/	27	/	1[16.7 µM]	/
COc1ccc(CCC(=O)Nc2ccc(-c3noc(-c4ccc(OC)c(OC)c4)n3)cc2)cc1	-2	-132	2	0	29*	3	3
CCCn1c(SCC(=O)Nc2nc3c(s2)CCCC3)nc2c1c(=O)n(C)c(=O)n2C	14	40	-4	/	3	2	/
COC(=O)C[C@@H]1C=C[C@H](NS(=O)(=O)c2ccccc2F)[C@H](CO)O1	-2	-17[16.7 µM]	/	5	/	14[16.7 µM]	/
Nc1nc(Nc2ccccc2)nc(NCc2ccco2)c1[N+](=O)[O-]	-9	-25	11	42	27*	1	4
COc1ccc(OC)c(/C=N/NC(=O)CSc2cc(C)nc3c(OC)cccc23)c1	/	8	-15	-7	37*	-4	5
O=C(Nc1ccc(Cl)cc1)Nc1nnc(CSCc2ccc(Cl)cc2)s1	/	71*	-7	1	19*	/	0
COc1ccc(OC)c(Nc2cc(C)c3ccccc3n2)c1	2	-23	3	/	0	27	/
CN1CCN(C2=Nc3c(Cl)cc(Cl)c4cccc2c34)CC1	1	1	6	19	20*	-9	-1
C[C@@H]1CN(C)C(=O)c2cc(N(C)C)ccc2O[C@@H]1CN(C)C	/	/	/	17	/	/	/
C[C@@H]1CCCCO[C@H](CN(C)C(=O)NC2CCCCC2)[C@@H](C)CN([C@H](C)CO)C(=O)c2cc(NS(=O)(=O)c3cn(C)cn3)ccc2O1	/	/	/	12	/	/	/
O=C(CN1C(=O)NC2(CCCCCC2)C1=O)Nc1ccc(Cl)cc1Cl	-2	6	37	/	1	/	/
O=C([C@H]1[C@H](CO)[C@H]2Cn3c(cccc3=O)[C@H]2N1Cc1ccccc1)N1CCCCC1	0	/	/	-2	/	5[16.7 µM]	/
CCOC(=O)N1CCC(N2C(=O)c3ccc(C(=O)Nc4ccc(OC)cc4)cc3C2=O)CC1	-1	-9	-6	27	30*	6	-3
COc1cc2[nH]c(=O)c(C(=O)NCCCN3CCOCC3)c(O)c2cc1OC	/	-1	14	7	33*	/	2
Nc1nonc1-c1nc2ccccc2n1CC(=O)N/N=C\c1ccc(-c2ccc(Cl)cc2)o1	0	/	12	/	35*	-3	-7
Cc1cc(C)c2nc(-c3ccccn3)cc(C(=O)NCc3ccc(S(N)(=O)=O)cc3)c2c1	/	26	-8	7	65*	-5	-1

Screening results from PubChem.
